Calls of active or inactive are those of the source.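 The calls were made as follows, unless noted: active = viability at or under a set limit in both replicates, limit being median viability minus 3 SD (cut at about 48% in these data, passing the limit was not always enough); inconclusive = at or under the limit in just one replicate; inactive = at or above the limit in both replicates.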

By viability is commonly meant a read-out of living cells in per cent, often relative to untreated cells. As usually defined, the inhibition is the change of the read-out against control, counted positive when it falls.

Assay [1] is described as follows: reduced viability of SK-BR-3 breast cancer cells – cell-based, 24 h, human, pilot screen (AID 572;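 active = viability at or below 10% of carrier control in both of two separate runs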;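 also: compound exposure lasted between 18 and 24 h rather than exactly 24 h; 100% = carrier-treated control wells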). Particulars: SK-BR-3 viability, CellTiter-Glo luminescence, at 10 µM, stronger effect = lower value.
A short description of assay [2]: HUVEC growth inhibition – cell-based, human, primary screen (AID 575;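 active = viability at or below 30% in both replicate assays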;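 also: 100% = median of untreated cell wells with 0.1% DMSO on each plate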). The note with it: HUVEC proliferation, CellTiter-Glo luminescence, 72 h; at 10 µM; stronger effect = lower value. A digest of the protocol: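 Material: primary human umbilical vein endothelial cells / Schedule: 72 h exposure, 37 °C, 5% CO2, 30 min RT equilibration / Signal: ATP-based CellTiter-Glo luminescent read / Read-out basis: percent of median DMSO-control luminescence / Control set: 32 DMSO-only cell-control wells (high), 32 MePR drug-control wells (low) per plate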

A short description of assay [3]: H69AR cell proliferation blockers – human, duplicate replicates, primary screen (AID 580).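 Also: 100% = mean luminescence of untreated wells and 0% = no signal.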 Particulars: H69AR lung tumor cells viability, ATP luminescence, 72 h; at 10 µM; stronger effect = lower value.
Assay [4] in a line: MRP1 drug-resistance reversers in H69AR cells – cell-based, doxorubicin co-treatment, pilot screen (AID 601;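 active = viability loss from added drug above about 55%, and viability with drug at most 40%, in both replicates, limit read from the data, passing the limit was not always enough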). The note with it: CellTiter-Glo, 72 h, at 10 µM; for differential viability (reversal): stronger effect = higher value. Background: ATP-based viability assays read luminescence as a measure of living cells.
A short description of assay [5]: yeast transport mutant growth inhibition pilot in 384-well plates, post-Golgi transport modulator project (AID 636; in the data active = inhibition above about 31%). Particulars: absorbance 615 nm, about 18 h, stronger effect = higher value.
Assay [6] is described as follows: growth suppression of yeast trafficking mutant, preliminary HTS, modulators of trafficking downstream of Golgi apparatus project, 1536-format plate, OD 615 nm (AID 637; in the data active = inhibition above about 30%). The note with it: yeast transport mutant growth, absorbance 615 nm, 18 h; stronger effect = higher value.
[7] abbreviates: H69AR cells + 2 uM doxorubicin, measured here: viability with 2 uM doxorubicin, stronger effect = lower value.
The mark [8] stands for this setting: H69AR cells, compound alone cytotoxicity.

For `Cc1ccc(-n2ncc3c(=O)n(CC(=O)NCc4ccco4)cnc32)cc1`, the viability is 105% (inactive) in assay [1]; 76.5% (inactive) in assay [2]; 81.3% (inactive) in assay [3]; 93.6% in assay [4] (setting [7]); 81.3% in assay [4] (setting [8]). The differential viability (reversal) in assay [4] (H69AR cells + 2 uM doxorubicin) is -12.3% (inactive). Besides, the inhibition in assay [5] was 1.92% (inactive); in assay [6], 1.77% (inactive).
Consider `CCNc1ccc(S(=O)(=O)C(F)(F)F)cc1NC(=O)C12CCC(CC1)C2`, for which the viability in assay [1] is 102% (inactive); in assay [2] it was 102% (inactive); in assay [3] it was 92.3% (inactive); in assay [4] (setting [7]) it was 95.7%; in assay [4] (setting [8]), 92.3%. The differential viability (reversal) in assay [4] (H69AR cells + 2 uM doxorubicin) was -3.33% (inactive). For the same compound, the inhibition in assay [5] is 1.78% (inactive); in assay [6], 2% (inactive).
`Cc1cc(N2C(=O)CC(N3CCN(c4ccc(C(=O)c5cccs5)cc4)CC3)C2=O)no1` (stereo unspecified): the viability in assay [1] is 96% (inactive); in assay [2], 87.4% (inactive); in assay [3] it was 87.6% (inactive); in assay [4] (setting [7]) it was 92.6%; in assay [4] (setting [8]), 87.6%. In assay [4] (H69AR cells + 2 uM doxorubicin), the differential viability (reversal) was -4.99% (inactive). The inhibition is -3.42% (inactive) in assay [5] and 13.6% (inactive) in assay [6].
As for `CC(C)Oc1cc2oc(=O)c3c(c2cc1Cl)CCC3`, the viability is 66% (inactive) in assay [1]; 99% (inactive) in assay [2]; 98.2% (inactive) in assay [3]; 78.6% in assay [4] (setting [7]); 98.2% in assay [4] (setting [8]). For the same compound, the differential viability (reversal) in assay [4] (H69AR cells + 2 uM doxorubicin) is 19.7% (inactive). For the same compound, the inhibition in assay [5] was -7.4% (inactive); in assay [6], 0.97% (inactive).
Consider `O=C1c2ccccc2S(=O)(=O)N1Cc1nnc(-c2ccccc2Br)o1`, for which the viability is 88% (inactive) in assay [1]; 102% (inactive) in assay [2]; 95% (inactive) in assay [3]; 78% in assay [4] (setting [7]); 95% in assay [4] (setting [8]). Moreover, in assay [4] (H69AR cells + 2 uM doxorubicin), the differential viability (reversal) was 17% (inactive). In addition, the inhibition in assay [5] is -5.62% (inactive); in assay [6], 0.32% (inactive).
In the case of `CC(C(=O)O)c1ccc(-c2ccccc2)c(F)c1` (stereo unspecified), the viability in assay [1] is 94% (inactive); in assay [2] it was 81.7% (inactive); in assay [3], 90.2% (inactive); in assay [4] (setting [7]) it was 91.8%; in assay [4] (setting [8]) it was 90.2%. In addition, the differential viability (reversal) in assay [4] (H69AR cells + 2 uM doxorubicin) was -1.62% (inactive). Moreover, the inhibition in assay [5] was -1.82% (inactive); in assay [6], -1.5% (inactive).
As for `NS(=O)(=O)c1ccc(NC(=O)CSc2nnc(Cc3cccs3)n2-c2ccccc2)cc1`, the viability was 57% (inactive) in assay [1]; 93.6% (inactive) in assay [2]; 93.3% (inactive) in assay [3]; 89.2% in assay [4] (setting [7]); 93.3% in assay [4] (setting [8]). For the same compound, the differential viability (reversal) in assay [4] (H69AR cells + 2 uM doxorubicin) was 4.08% (inactive). Also, the inhibition was -7.53% (inactive) in assay [5] and 2.18% (inactive) in assay [6].
Take `O=C(O)CC1Sc2nc3ccccc3n2C1=O` (stereo unspecified): the viability in assay [1] is 105% (inactive); in assay [2], 111% (inactive); in assay [3], 102% (inactive); in assay [4] (setting [7]), 95.4%; in assay [4] (setting [8]), 102%. In assay [4] (H69AR cells + 2 uM doxorubicin), the differential viability (reversal) was 6.67% (inactive). Also, the figures for the inhibition in assay [5] and in assay [6] were -6.08% (inactive) and -5.27% (inactive), respectively.
Regarding `Cn1c(-c2ccc(F)cc2)cnc1SCC(=O)Nc1ccccc1N1CCOCC1`, the viability is 94% (inactive) in assay [1]; 103% (inactive) in assay [2]; 102% (inactive) in assay [3]; 88.8% in assay [4] (setting [7]); 102% in assay [4] (setting [8]). Also, in assay [4] (H69AR cells + 2 uM doxorubicin), the differential viability (reversal) is 12.9% (inactive). Further, the figures for the inhibition in assay [5] and in assay [6] were -7.57% (inactive) and -4.55% (inactive), respectively.
Consider `Cc1ccc(-c2ccc(=O)n(CC(=O)NCCCN3CCCCC3C)n2)cc1` (stereo unspecified), for which the viability was 97% (inactive) in assay [1]; 99% (inactive) in assay [2]; 91.9% (inactive) in assay [3]; 95.4% in assay [4] (setting [7]); 91.9% in assay [4] (setting [8]). The differential viability (reversal) in assay [4] (H69AR cells + 2 uM doxorubicin) was -3.54% (inactive). Further, the inhibition in assay [5] is -0.39% (inactive); in assay [6], -6.56% (inactive).
Regarding `COc1ccc(CN(C(=O)CN2C(=O)COc3ccccc32)C2CCCC2)c(OC)c1`, the viability in assay [1] is 110% (inactive); in assay [2] it was 87.4% (inactive); in assay [3], 92.5% (inactive); in assay [4] (setting [7]), 87.9%; in assay [4] (setting [8]), 92.5%. The differential viability (reversal) in assay [4] (H69AR cells + 2 uM doxorubicin) was 4.62% (inactive). The inhibition in assay [5] was -4.52% (inactive); in assay [6] it was -0.18% (inactive).
Consider `CCCCc1nc(NCCN2CCOCC2)c(C#N)c2c1COC(C)(C)C2`, for which the viability in assay [1] was 76% (inactive); in assay [2], 94.1% (inactive); in assay [3], 91.6% (inactive); in assay [4] (setting [7]), 87.5%; in assay [4] (setting [8]), 91.6%. The differential viability (reversal) in assay [4] (H69AR cells + 2 uM doxorubicin) is 4.02% (inactive). Further, the inhibition in assay [5] is 5.48% (inactive); in assay [6] it was 6.77% (inactive).

For the origin of these results see PubChem BioAssay.
